From ChEMBL document CHEMBL2057186, “Application of the bicyclo[1.1.1]pentane motif as a nonclassical phenyl ring bioisostere in the design of a potent and orally active γ-secretase inhibitor” (J Med Chem, 2012)
In brackets after ≈: the same amount, converted by molar mass.

Assays:
Liver microsomes = test: Drug metabolism in human liver microsomes assessed as GSH/GSH-EE adduct formation after 60 mins by LC/MS/MS analysis; type: ADME, Microsome; settings: 1 h
[1] = AUC (last) in 129/sve mouse brain at 30 mg/kg, po administered as single dose by LC-MS/MS analysis; type: ADME, organism-based; design: time 0 - last, dose 30 mg/kg, route oral
Procedure, shortened: (§1)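 Wild-type male 129/sve mice received a single oral dose in 98% (v/v) Phosal 50 PG / 2% Tween 80. Drug was measured in plasma, brain and CSF. Study was nonserial, so AUC came from mean matrix concentrations at each time point. Values are mean ± SD (n = 4 or 5).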

[2] = Volume of distribution at steady state in Sprague-Dawley rat at 1 mg/kg, iv; type: ADME, organism-based; design: dose 1 mg/kg, route intravenous; settings: in vivo, read-out: Vdss
Procedure, shortened: (§2)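 Female rats were dosed once, 1 mg/kg iv (2 mL/kg, 0.5 mg/mL) or 5 mg/kg po (10 mL/kg, 0.5 mg/mL). Vehicle was 40% (w/v) hydroxypropyl-β-cyclodextrin. Plasma was sampled to 24 h. Values are means ± SEM (n = 3).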

Cytochrome P450 3A4 = Cytochrome P450 3A4 (Homo sapiens, UniProt P08684); test: Inhibition of CYP3A4 in human liver microsomes using midazolam as substrate; type: ADME, Microsome
Mus musculus [3] = test: Antialzheimer activity in 129/sve mouse assessed as reduction in amyloid beta42 level in brain at 30 mg/kg, po administered as single dose measured at 5 hrs by ELISA relative to vehicle treated control; type: functional; design: scale not given: the % may be the effect or the level left
Procedure, shortened: (§3)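 Wild-type male 129/sve mice received a single oral dose in Phosal 50 PG/Tween 80 vehicle. Aβ40 was measured in brain, CSF and plasma and Aβ42 in brain over a time course. Levels are expressed as % of vehicle-treated animals. Values are mean ± SEM, n = 5 or 8 per time point.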

[4] = Ratio of fraction unbound in brain to fraction unbound in plasma in Sprague-Dawley rat; type: ADME
Cytochrome P450 2C9 = Cytochrome P450 2C9 (Homo sapiens, UniProt P11712); test: Inhibition of CYP2C9 in human liver microsomes using diclofenac as substrate; type: ADME, Microsome
[5] = Tmax in Sprague-Dawley rat at 5 mg/kg, po; type: ADME, organism-based; design: dose 5 mg/kg, route oral; settings: in vivo; procedure, shortened: as §2
[6] = molecular target: Voltage-gated inwardly rectifying potassium channel KCNH2 (Homo sapiens, UniProt Q12809); test: Displacement of dofetilide from human ERG
[7] = Ratio of drug level in brain to plasma in 129/sve mouse at 30 mg/kg, po administered as single dose by LC-MS/MS analysis; type: ADME, organism-based; design: dose 30 mg/kg, route oral; settings: read-out: BPR
Procedure, shortened: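 Wild-type male 129/sve mice were dosed orally once in 98% Phosal 50 PG/2% Tween 80. Brain/plasma ratio was taken as AUC_brain/AUC_plasma, using mean-concentration AUCs from a nonserial design.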

[8] = Tmax in 129/sve mouse cerebrospinal fluid at 30 mg/kg, po administered as single dose by LC-MS/MS analysis; type: ADME, organism-based; design: dose 30 mg/kg, route oral
Procedure, shortened: (§4)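 Single-dose oral PK in wild-type male 129/sve mice. Formulation was 98% (v/v) Phosal 50 PG with 2% Tween 80. Compound was measured in plasma, brain and CSF. Values are means ± standard deviations (n = 4 or 5).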

[9] = AUC (last) in 129/sve mouse cerebrospinal fluid at 30 mg/kg, po administered as single dose by LC-MS/MS analysis; type: ADME, organism-based; design: time 0 - last, dose 30 mg/kg, route oral; procedure, shortened: as §1
[10] = Thermodynamic solubility of the compound at pH 6.5; type: physicochemical; settings: buffer, read-out: Therm_solubility
Procedure, shortened: (§5)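 Thermodynamic solubility was measured in aqueous buffer at pH 6.5 and at pH 7.4.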

P-gp = test: Efflux ratio of apparent permeability from basal to apical side to apical to basal side of MDCK cells expressing human P-gp; type: ADME, cell-based, Canis lupus familiaris; settings: dog, MDCK-MDR1
Procedure, shortened: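 Monolayers were MDCK cells transfected with the human P-glycoprotein (MDR1) gene. Permeability was measured basolateral-to-apical and apical-to-basolateral, and the BA/AB ratio was reported.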

[11] = Cmax in 129/sve mouse brain at 30 mg/kg, po administered as single dose by LC-MS/MS analysis; type: ADME, organism-based; design: dose 30 mg/kg, route oral; procedure, shortened: as §4
Mus musculus [12] = test: Antialzheimer activity in 129/sve mouse assessed as reduction in amyloid beta40 level in brain at 30 mg/kg, po administered as single dose measured at 5 hrs by ELISA relative to vehicle treated control; type: functional; design: scale not given: the % may be the effect or the level left; procedure, shortened: as §3
Cytochrome P450 2C19 = Cytochrome P450 2C19 (Homo sapiens, UniProt P33261); test: Inhibition of CYP2C19 in human liver microsomes using (S)-mephenytoin as substrate; type: ADME, Microsome
Mus musculus [13] = test: Antialzheimer activity in 129/sve mouse assessed as reduction in amyloid beta40 level in CSF at 30 mg/kg, po administered as single dose measured at 1 hr by ELISA relative to vehicle treated control; type: functional; design: scale not given: the % may be the effect or the level left; procedure, shortened: as §3
[14] = AUC (0 to 24 hrs) in Sprague-Dawley rat at 5 mg/kg, po; type: ADME, organism-based; design: time < 24 hr, dose 5 mg/kg, route oral; settings: plasma
Procedure, shortened: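 Single-dose PK in female rats; iv at 1 mg/kg (2 mL/kg, 0.5 mg/mL) and po at 5 mg/kg (10 mL/kg, 0.5 mg/mL), both formulated in 40% (w/v) hydroxypropyl-β-cyclodextrin.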

[15] = Plasma clearance in Sprague-Dawley rat at 1 mg/kg, iv; type: ADME, organism-based; design: dose 1 mg/kg, route intravenous; procedure, shortened: as §2
[16] = Oral bioavailability in Sprague-Dawley rat at 5 mg/kg; type: ADME, organism-based; settings: in vivo; procedure, shortened: as §2
[17] = Tmax in 129/sve mouse plasma at 30 mg/kg, po administered as single dose by LC-MS/MS analysis; type: ADME, organism-based; design: dose 30 mg/kg, route oral; procedure, shortened: as §4
[18] = Ratio of drug level in brain to plasma in Sprague-Dawley rat; type: ADME; settings: read-out: BPR
[19] = Thermodynamic solubility of the compound at pH 7.4; type: physicochemical; settings: buffer, read-out: Therm_solubility; procedure, shortened: as §5
Cytochrome P450 1A2 = molecular target: T1, Cytochrome P450 1A2 (Homo sapiens, UniProt P05177); test: Inhibition of CYP1A2 in human liver microsomes using tacrine as substrate; type: ADME, Microsome
T1 sequence (P05177 whole entry): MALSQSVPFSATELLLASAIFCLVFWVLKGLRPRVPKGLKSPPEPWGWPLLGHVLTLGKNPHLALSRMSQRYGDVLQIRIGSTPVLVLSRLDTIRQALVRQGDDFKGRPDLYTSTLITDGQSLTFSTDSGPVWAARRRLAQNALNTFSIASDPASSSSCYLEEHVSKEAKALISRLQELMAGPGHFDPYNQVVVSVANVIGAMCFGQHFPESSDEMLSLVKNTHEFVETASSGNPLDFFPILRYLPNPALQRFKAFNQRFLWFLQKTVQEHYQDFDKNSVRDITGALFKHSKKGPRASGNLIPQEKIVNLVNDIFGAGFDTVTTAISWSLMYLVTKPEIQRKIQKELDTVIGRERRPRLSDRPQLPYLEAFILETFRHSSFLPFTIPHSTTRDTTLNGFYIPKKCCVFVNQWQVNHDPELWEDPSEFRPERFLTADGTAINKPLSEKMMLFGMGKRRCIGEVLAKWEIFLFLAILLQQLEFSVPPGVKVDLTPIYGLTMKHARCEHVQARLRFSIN

Hepatocyte = test: Apparent total intrinsic clearance in human hepatocytes assessed per million cells; type: ADME, cell-based
[20] = Cmax in 129/sve mouse plasma at 30 mg/kg, po administered as single dose by LC-MS/MS analysis; type: ADME, organism-based; design: dose 30 mg/kg, route oral; procedure, shortened: as §4
[21] = Cmax in Sprague-Dawley rat at 5 mg/kg, po; type: ADME, organism-based; design: dose 5 mg/kg, route oral; settings: in vivo; procedure, shortened: as §2
[22] = Fraction unbound in 129/sve mouse plasma at 30 mg/kg, po administered as single dose; type: ADME, organism-based; design: dose 30 mg/kg, route oral

Cytochrome P450 2C9, sequence (P11712 whole entry): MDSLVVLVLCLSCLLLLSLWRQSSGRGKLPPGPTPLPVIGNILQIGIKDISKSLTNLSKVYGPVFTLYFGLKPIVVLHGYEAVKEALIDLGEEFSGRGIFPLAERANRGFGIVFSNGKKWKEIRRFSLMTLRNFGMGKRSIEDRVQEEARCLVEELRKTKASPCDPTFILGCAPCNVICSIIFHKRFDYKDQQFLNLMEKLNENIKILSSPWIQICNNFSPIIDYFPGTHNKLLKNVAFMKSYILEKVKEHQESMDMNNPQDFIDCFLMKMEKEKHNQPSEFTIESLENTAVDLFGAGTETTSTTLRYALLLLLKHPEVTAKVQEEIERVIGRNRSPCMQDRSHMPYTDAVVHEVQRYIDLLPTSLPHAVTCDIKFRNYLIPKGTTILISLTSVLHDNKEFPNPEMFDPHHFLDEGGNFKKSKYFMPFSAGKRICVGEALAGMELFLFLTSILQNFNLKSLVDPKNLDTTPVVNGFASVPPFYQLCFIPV
Voltage-gated inwardly rectifying potassium channel KCNH2, sequence (Q12809 whole entry): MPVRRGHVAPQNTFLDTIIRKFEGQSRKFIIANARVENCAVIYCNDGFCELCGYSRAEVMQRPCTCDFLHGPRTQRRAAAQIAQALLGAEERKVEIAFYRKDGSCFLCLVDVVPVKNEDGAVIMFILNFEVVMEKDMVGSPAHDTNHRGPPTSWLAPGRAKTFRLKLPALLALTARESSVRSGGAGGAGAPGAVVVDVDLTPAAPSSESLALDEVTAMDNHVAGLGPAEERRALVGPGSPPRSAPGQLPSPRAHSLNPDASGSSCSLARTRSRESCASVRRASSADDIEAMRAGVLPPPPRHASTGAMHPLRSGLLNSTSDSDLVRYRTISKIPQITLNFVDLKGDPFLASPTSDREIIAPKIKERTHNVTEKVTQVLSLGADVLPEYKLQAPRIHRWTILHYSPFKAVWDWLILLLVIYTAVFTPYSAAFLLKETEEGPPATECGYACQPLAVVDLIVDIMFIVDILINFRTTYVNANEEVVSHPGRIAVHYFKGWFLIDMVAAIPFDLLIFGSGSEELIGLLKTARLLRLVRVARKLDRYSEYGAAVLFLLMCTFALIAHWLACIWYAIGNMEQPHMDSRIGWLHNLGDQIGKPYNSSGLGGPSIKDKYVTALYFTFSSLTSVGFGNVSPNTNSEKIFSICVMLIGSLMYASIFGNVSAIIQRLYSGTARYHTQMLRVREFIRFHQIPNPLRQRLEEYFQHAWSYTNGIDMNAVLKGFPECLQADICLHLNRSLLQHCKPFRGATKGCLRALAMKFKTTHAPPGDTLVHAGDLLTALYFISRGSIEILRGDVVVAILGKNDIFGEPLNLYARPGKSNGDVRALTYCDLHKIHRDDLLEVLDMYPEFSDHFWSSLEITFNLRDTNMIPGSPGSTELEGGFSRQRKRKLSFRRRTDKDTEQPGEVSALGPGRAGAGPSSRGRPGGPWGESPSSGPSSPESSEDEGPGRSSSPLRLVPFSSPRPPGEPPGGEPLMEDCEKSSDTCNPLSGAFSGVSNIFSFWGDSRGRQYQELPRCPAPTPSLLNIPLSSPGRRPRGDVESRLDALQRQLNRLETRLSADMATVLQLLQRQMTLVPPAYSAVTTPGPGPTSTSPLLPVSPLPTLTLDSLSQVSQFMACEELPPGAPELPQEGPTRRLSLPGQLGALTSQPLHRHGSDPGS
Cytochrome P450 3A4, sequence (P08684 whole entry): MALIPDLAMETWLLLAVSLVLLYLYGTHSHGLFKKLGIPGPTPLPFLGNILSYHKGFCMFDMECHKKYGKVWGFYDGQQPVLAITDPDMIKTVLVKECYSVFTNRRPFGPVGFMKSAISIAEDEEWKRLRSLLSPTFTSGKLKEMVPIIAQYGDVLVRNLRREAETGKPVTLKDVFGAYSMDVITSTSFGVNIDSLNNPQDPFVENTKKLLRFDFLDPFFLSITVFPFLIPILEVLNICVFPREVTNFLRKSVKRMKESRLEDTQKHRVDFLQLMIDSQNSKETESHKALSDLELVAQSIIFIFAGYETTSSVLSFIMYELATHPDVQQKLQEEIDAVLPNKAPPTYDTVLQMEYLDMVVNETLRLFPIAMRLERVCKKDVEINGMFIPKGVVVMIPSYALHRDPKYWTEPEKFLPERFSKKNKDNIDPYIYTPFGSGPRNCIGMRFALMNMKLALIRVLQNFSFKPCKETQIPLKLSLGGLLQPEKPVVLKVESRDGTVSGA
Cytochrome P450 2C19, sequence (P33261 whole entry): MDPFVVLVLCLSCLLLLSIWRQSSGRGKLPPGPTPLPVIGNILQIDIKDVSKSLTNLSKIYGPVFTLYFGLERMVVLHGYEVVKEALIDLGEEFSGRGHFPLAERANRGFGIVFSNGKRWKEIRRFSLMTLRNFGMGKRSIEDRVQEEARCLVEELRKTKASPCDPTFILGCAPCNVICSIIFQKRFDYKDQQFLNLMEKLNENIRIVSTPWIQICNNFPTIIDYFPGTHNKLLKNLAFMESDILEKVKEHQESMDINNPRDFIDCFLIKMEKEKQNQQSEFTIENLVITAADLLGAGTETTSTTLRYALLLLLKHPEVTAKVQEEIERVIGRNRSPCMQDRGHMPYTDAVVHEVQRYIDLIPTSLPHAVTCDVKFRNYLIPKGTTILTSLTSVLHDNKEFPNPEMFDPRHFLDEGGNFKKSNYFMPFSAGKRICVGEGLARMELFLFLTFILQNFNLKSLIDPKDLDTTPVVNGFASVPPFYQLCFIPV

NC(=O)[C@@H](CCC(F)(F)F)N(CC12CC(c3ncon3)(C1)C2)S(=O)(=O)c1ccc(Cl)cc1
Drug metabolism (Liver microsomes): Not Active
AUC(0-t) [1]: 12 µM·h
Vd [2]: 2.12 L/kg
inhibition (INH) (Cytochrome P450 3A4): Not Active
Activity (Mus musculus [3]): 31%
Ratio [4]: 0.34
inhibition (INH) (Cytochrome P450 2C9): Not Active
Tmax [5]: 2 h
Activity [6]: Not Active
Kp [7]: 0.84
Tmax [8]: 1 h
AUC(0-t) [9]: 0.118 µM·h
solubility thermodynamic [10]: 19.7 µM (≈ 9.71 µg/mL)
efflux ratio (P-gp): 1.66
Cmax [11]: 5.6 µM
Activity (Mus musculus [12]): 64%
inhibition (INH) (Cytochrome P450 2C19): Not Active
Activity (Mus musculus [13]): 64%
AUC(0-t) at 24 h [14]: 19.4 µM·h
clearance [15]: 13.3 mL/min/kg
bioavailability [16]: 100%
Tmax [17]: 1 h
Kp [18]: 0.61
solubility thermodynamic [19]: 29.4 µM (≈ 14.5 µg/mL)
inhibition (INH) (Cytochrome P450 1A2): Not Active
CLt/F (Hepatocyte): < 3.8 µL/min
Cmax [20]: 6.48 µM
Cmax [21]: 1.86 µM
fraction unbound [22]: 0.0354
